# HSF1 activator: increases HSF-1 driven luciferase reporter signal; NIH3T3-HGL HSF-1 luciferase reporter, MG132, 8 h; 100% = twice DMSO control signal; activation, % at 9 µM; 1.7% of 300,000 active;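 active = mean replicate activation of at least 50% with a set share of replicates each reaching 50%; inconclusive = only one of those two conditions met; inactive = mean below 50% and too few replicates reaching it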
# HSP90 inh: HSP90 refolding inhibition in rabbit reticulocyte lysate; luciferase refolding luminescence, 3 h; inhibition, % at 5.6 µM; 0.91% of 290,000 active;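 active = inhibition above the screen-wide mean plus 3 SD, computed separately per campaign, cut at about 16% in these data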;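 note: inhibitors lower the luminescence because luciferase stays unfolded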
# Hsp70 act: Hsp70 transcriptional activation, primary screen. HeLa Hsp70 promoter luciferase reporter, luminescence; scaled: vehicle 0, proteasome-inhibitor control 100%. activation, % at 10 µM. 0.04% of 200,000 active. AID 1203;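 active = activation above the mean across all tested compounds plus 3 SD, cutoff set per campaign, cut at about 5.5% in these data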
# HSF1 inh: HSF1 inhibition. NIH3T3-HGL HSE-luciferase, MG132-induced, luminescence 8 h; hits give low values. activity change, negative = inhibition, % at 7.5 µM (by protocol). 0.77% of 300,000 active;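 active = more than half of replicate wells show activity change below -50%, luminescence cut by over half; inconclusive = some wells, but at most half, below -50%; inactive = no replicate well below -50%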;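 note: luciferase reports HSF-1 transcriptional activity via heat shock element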
# TbHK1 inh: T. brucei hexokinase 1 inhibition | recombinant TbHK1, G6PDH-coupled NADH A340 | inhibition, % at 10 µM | 0.11% of 220,000 active;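 active = inhibition of 50% or more in the single-dose primary screen; inactive = inhibition below 50%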
# HKDC1 inhibitor: blocks human hexokinase HKDC1 activity. Q2TB90. recombinant HKDC1, G6PDH/diaphorase resazurin coupled fluorescence. inhibition, % at 20 µM. 0.16% of 340,000 active;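 active = inhibition above about 35% when tested at 20 µM, limit read from the data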
#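 Test system: Recombinant HKDC1 (HK5) hexokinase enzyme, produced in-house | Input: HKDC1 at 5 µg/mL | Buffer or medium: Tris pH 8.0 buffer with MgCl2, Tween-20, BSA, BME | Schedule: 90 min reaction incubation at room temperature, dark | Technique: Resazurin-to-resorufin fluorescence via G6PDH and diaphorase coupling, 525/613 nm | Controls: DMSO wells with and without enzyme mix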
# A number is an active result; - = inactive; ? = inconclusive; . = not tested or not shown. Hits are enriched below; roughly 3.1% of the tested compounds scored in any of these assays.
SMILES,HSF1 activator,HSP90 inh,Hsp70 act,HSF1 inh,TbHK1 inh,HKDC1 inhibitor
NC(=O)c1ccsc1NC(=O)c1cccs1,-,-,-,-,-,-
CC(C)(C)OC(=O)N1CCN(C(=O)c2[nH]cnc2C(=O)Nc2nccs2)CC1,.,.,.,.,.,-
CC1CCc2nc(/C(C#N)=C/c3ccncc3)sc2C1 (centres undefined),97,-,-,-,-,-
O=C(COC(=O)c1ccc2c(c1[N+](=O)[O-])C(=O)c1ccccc1C2=O)NC1CC1,124,-,-,-,-,-
COc1ccc(NC(=O)c2ccc3c(c2)NC(=O)CS3)cc1S(=O)(=O)Nc1ccc(Br)cc1,-,-,-,-,-,-
COc1ccc(CNC(=O)C(c2ccc(C)o2)N(C(=O)c2csnn2)c2ccc(C(C)C)cc2)cc1 (centres undefined),71,-,-,-,-,-
O=[N+]([O-])c1nn(-c2ccc3c(c2)OCCO3)n(O)c1=Nc1ccccc1,-,-,-,-89,-,-
COc1ccc(-n2nc([N+](=O)[O-])c(=NCCCN3CCCC3=O)n2O)cc1,-,-,-,-,-,-
COc1ccc(N2CCN(c3ccc(NC(=O)NN)cc3)CC2)cc1,-,-,.,-66.9,.,-
CCn1cc(CN2CCCC(C(=O)Nc3cccc(-c4cc5ccccc5[nH]4)c3)C2)c(C)n1 (centres undefined),-,-,.,-,.,-
O=C1CC(c2ccccc2Cl)CC(O)=C1C=Nc1ccccc1 (centres undefined),152,-,-,-,-,-
CCC(C)(C(=O)Nc1ccc(OC)cc1)N(C)C(=O)Cn1nnnc1N (centres undefined),-,-,.,-,.,-
CCN1CCc2c(sc(NC(=O)c3cc4ccccc4cc3OC)c2C(N)=O)C1,-,-,.,-51,.,-
Cc1nc([N+](=O)[O-])c(Br)n1CC(=O)c1ccc(Cl)cc1,-,-,-,-,-,-
COC(=O)c1cc2c(ccn2-c2ccc(F)cc2)n1Cc1ccc(OC)cc1,-,-,-,-,-,-
CCN(Cc1ccccc1)C(=O)C1CCN(C/C(C)=C/c2ccccc2)CC1,88,-,-,-,-,-
Cc1ccc(Cn2nnc(C(=O)Nc3cc(C)ccc3C)c2N)cc1,104,-,-,-,-,-
COc1cccc(-c2nc(C(=O)NCC3CCCO3)cc3c2[nH]c2ccccc23)c1 (centres undefined),-,-,.,-,.,-
Fc1ccccc1SCc1nnc(-c2ccccc2Br)o1,79.3,-,-,-,-,-
COc1ccc(Cn2nnnc2CN2CCc3ccccc3C2)cc1,-,-,-,-61,-,-
Cc1ccc(Sc2cnn(-c3ccccc3)c(=O)c2Cl)cc1,-,-,-,-,-,-
COc1cc(NC(=O)c2cccs2)c(C(=O)OCC(=O)c2cc(C)n(-c3ccc(F)cc3)c2C)cc1OC,-,-,-,-64,-,-
Cc1cccc(C)c1N1CCN(C(=O)Nc2ccc3c(c2)OCCO3)CC1,-,-,-,-,-,-
CCCCC(=O)Nc1cccc(NC(=O)c2ccc(Br)cc2)c1,-,-,-,-,-,-
Cn1nc(C(=O)NCc2ccc(F)cc2)c2c1-c1ccccc1S(=O)(=O)C2,-,-,.,-,.,-
SMILES,HSF1 activator,HSP90 inh,Hsp70 act,HSF1 inh,TbHK1 inh,HKDC1 inhibitor
C=CC[n+]1c(-c2ccc(OC)cc2)csc1NNC(=O)Nc1ccccc1,54,-,-,-,-,-
CCOC(=O)CSc1nc2c(sc(=S)n2-c2ccccc2OC)c(=O)n1Cc1ccco1,57.1,-,-,-,-,-
O=C(COC(=O)C1CC2C=CC1C2)Nc1ccc2c(c1)OC(F)(F)O2 (centres undefined),105,-,-,-,-,-
O=C(CC(Nc1ccc(F)cc1)C(=O)O)c1ccccc1 (centres undefined),56,-,-,-,-,-
CCSc1nnc(NC(=O)c2cccnc2Cl)s1,55,-,-,-,-,-
Cc1ccc2c(c1)/C(=C/c1ccccc1F)C(=O)N2,-,-,.,-,.,-
OCC1(Cc2cccc(C(F)(F)F)c2)CCN(Cc2cc3ccccc3o2)CC1,89.1,-,-,-,-,-
Cc1ccc(C2(C)NC(=O)N(CC(=O)NC(=O)NC(C)C)C2=O)cc1 (centres undefined),-,-,.,-,.,-
COC(=O)C1=NN(C(=O)c2cccc(Br)c2)C(O)(c2ccc(Cl)cc2)C1 (centres undefined),183,-,-,-,-,-
Cc1ccc(NC(=O)c2onc(C)c2Cl)cc1,-,-,-,-,-,-
O=C(Nc1ccc2oc(-c3ccccc3)nc2c1)C1CCCO1 (centres undefined),73,-,-,-,-,-
O=C(CNc1cccc(S(=O)(=O)N2CCCC2)c1)Nc1ccc(F)cc1F,-,.,.,-,.,-
C/C(=N\NC(=O)c1ccco1)c1ccc(NC(=O)c2ccccc2)cc1,94,-,-,-,-,-
Cc1c(Cl)cccc1NC(=S)N1CCN(C(=O)c2ccco2)CC1,-,-,.,-,.,-
CS(=O)(=O)N1N=C(c2ccc(Br)cc2)CC1c1cccs1 (centres undefined),52,-,-,-,-,-
CN(C)C(=O)CSc1n[nH]c(=O)[nH]c1=O,-,-,-,-89,-,-
COc1cc(C2SCC(=O)N2Cc2ccccc2)cc(OC)c1OC (centres undefined),-,-,.,-,.,-
Cc1cc(Sc2ncnc(N)c2[N+](=O)[O-])ncn1,65,-,-,-,-,-
Cc1ccc(CN2CC(C(=O)N3CCN(S(=O)(=O)c4cccc(F)c4)CC3)CC2=O)cc1 (centres undefined),-,.,.,-,.,-
Cc1ccccc1NC(=O)COC(=O)c1ccc(S(=O)(=O)N2CCCC2)cc1,.,.,.,.,.,-
COc1ccc(CNc2nc3ccccc3n2C(C)C)c(O)c1,-,-,.,-,.,-
CCCCN(C(=O)COC(=O)COc1c(C)cc(C)cc1C)c1c(N)n(CCC)c(=O)[nH]c1=O,-,.,.,-69,.,-
CC(C)(C)OC(=O)N[C@H](C(=O)OC(C)(C)C)c1ccc2ccccc2c1,.,.,.,.,.,-
COc1ccccc1C(=O)Nc1ccc(N2CCN(S(C)(=O)=O)CC2)cc1,78.1,-,-,-,-,-
CC(C)N(C(=O)COC(=O)c1ccccc1C(=O)c1ccc(Cl)c([N+](=O)[O-])c1)C(C)C,91,-,-,-,-,-
SMILES,HSF1 activator,HSP90 inh,Hsp70 act,HSF1 inh,TbHK1 inh,HKDC1 inhibitor
CC(=O)N1c2ccc(S(=O)(=O)NCC3CCC(C(=O)N4CC(C)CC(C)C4)CC3)cc2CC1C (centres undefined),-,-,.,-,.,-
O=C(Nc1ccc2nn(-c3ccccc3)nc2c1)c1ccco1,54,-,-,-,-,-
O=C(NCc1ccc2c(c1)OCO2)c1nc(Cn2cc(Br)cn2)no1,-,-,.,-,.,-
O=C(CSc1nc(-c2ccccc2)nc2c1Cc1ccccc1O2)Nc1ccccc1,-,-,-,-,-,.
COc1ccc(NC(C)C(=O)N/N=C/c2ccc([N+](=O)[O-])s2)cc1 (centres undefined),-,-,-,-,-,-
Cc1ccc2nc(-c3ccc4c(c3)NC(=O)CO4)cn2c1,64,-,.,-,-,-
C=CCc1cccc(/C=N/n2cnnc2)c1O,-,-,-,-,-,-
O=[N+]([O-])c1cnc(Sc2ccncn2)s1,.,-,.,-66.8,-,-
COc1ccc(OC)c(CCNC(=O)c2ccc(NC3=NC4CS(=O)(=O)CC4S3)cc2)c1 (centres undefined),-,-,.,-,.,-

# Screening results: PubChem, several laboratories
